Measured values collected from several papers.
Protocols differ between the studies behind these lines. pIC50: −log10 of the molar value.
BCHE: Cholinesterase (BCHE, Equus caballus, UniProt P81908)
SLC6A4: Sodium-dependent serotonin transporter (SLC6A4, Homo sapiens, UniProt P31645)

With `COC(=O)[C@H](CCC(=O)Nc1cccc2c1ccn2Cc1cccc(C(N)=O)c1)NC(=O)OCc1ccccc1` the pIC50 was 5.44 (NAD-dependent protein deacetylase sirtuin-3, mitochondrial (SIRT3, Homo sapiens, UniProt Q9NTG7); enzyme activity; inhibitor).
For `O=C(CNC(=S)NN=Cc1ccc([N+](=O)[O-])cc1)c1ccc([N+](=O)[O-])cc1`, the pIC50 was 3.49 (BCHE; enzyme activity; inhibitor; Ellman).
`NC(N)=S` has a pIC50 of 5.05 (Urease (Canavalia ensiformis, UniProt P07374); enzyme activity; inhibitor).
With `CCn1cnc2c(Nc3cccc(Cl)c3)nc(N[C@@H]3CCCC[C@@H]3N)nc21` the pIC50 was 6.00 (Ribosomal protein S6 kinase alpha-3, N-terminal kinase domain (RPS6KA3, Homo sapiens, UniProt P51812); enzyme activity; inhibitor; FP).
`C#CCN(C)c1nc(NCCCC2CCN(Cc3ccccc3)CC2)c(C#N)cc1C#N` has a pIC50 of 5.92 (BCHE; enzyme activity; inhibitor; Ellman).
For `CC=C1[C@H]2C=C(C)C[C@]1(N)c1cc(OC)c(=O)[nH]c1C2`, the pIC50 was 3.22 (BCHE; enzyme activity; inhibitor; Ellman).
The pIC50 of `O=P(O)(O)Oc1cccc(OP(=O)(O)O)c1` is reported as 4.30 (Signal transducer and activator of transcription 5A, SH2 (Homo sapiens, UniProt P42229); ligand displacement; FP).
`CC=C1[C@H]2C=C(C)C[C@]1(N(C)C)c1ccc(=O)n(C)c1C2` has a pIC50 of 3.59 (BCHE; enzyme activity; inhibitor; Ellman).
With `Clc1ccc2c(C3CCN(CCc4c[nH]c5ccccc45)CC3)c[nH]c2c1` the pIC50 was 8.68 (SLC6A4; ligand displacement; radioligand; cell membranes).
With `CC=C1[C@H]2C=C(C)C[C@]1(N)c1cc(OCC)c(=O)[nH]c1C2` the pIC50 was 3.60 (BCHE; enzyme activity; inhibitor; Ellman).
`NC(=O)N1C[C@@H](CCN2CC=C(c3c[nH]c4cc(Cl)ccc34)CC2)c2ccccc21` gave a pIC50 of 6.77 (SLC6A4; ligand displacement; radioligand; cell membranes).
`CN1C[C@H](C(=O)N[C@]2(C)O[C@@]3(O)[C@@H]4CCCN4C(=O)[C@H](Cc4ccccc4)N3C2=O)C[C@@H]2c3cccc4[nH]cc(c34)C[C@H]21` has a pIC50 of 5.32 (D(1A) dopamine receptor (DRD1, Homo sapiens, UniProt P21728); ligand displacement; radioligand).
`CC=C1[C@H]2C=C(C)C[C@]1(N)c1cc(OCCC)c(=O)[nH]c1C2` has a pIC50 of 4.06 (BCHE; enzyme activity; inhibitor; Ellman).
